The values that follow come from article PMC4739608 (The Journal of Cell Biology, 2016).

Assay [1] relates to consensus adhesome proteins. The note with it: three other studies; ref Horton et al., 2015b; cited from earlier work.
The subject of assay [2] is HFF cells. Description: Crystal violet proliferation assay. The assay is classed as cell-based, human. The note with it: up to 4 d, total cell number by crystal violet.
Assay [3] relates to HFF cells. Description: Immunofluorescence of IACs in HFF cells. Type of assay: cell-based, human. The note with it: HFFs prespread on FN, 3 µM FAK [i] or 10 µM PF228, 1 h. The method, boiled down:
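Cells were grown on FN-coated (10 µg/ml) coverslips or glass-bottom dishes. HFFs were spread on FN for 1 h before inhibitor or DMSO was added. Cells were fixed in 4% paraformaldehyde for 7 min, then permeabilized with 0.5% Triton X-100 for 10 min. Primary antibodies were applied for 1 h and secondaries for 30 min, in 2% BSA at RT. Stained areas >10 pixels were normalized to total cell area, with count and size per cell.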

The subject of assay [4] is NIH3T3 cells. Description: Immunofluorescence of IACs in NIH3T3 cells. The note with it: NIH3T3 on FN, 3 µM FAK [i] or 10 µM PF228, 1 h. Type of assay: cell-based, mouse.

As to `Cc1ccc2c(c1)C(=O)C1(O)CCN(c3ccccc3)C1=N2` (stereo not drawn) [blebbistatin], the “consensus adhesome proteins, mean fold decrease upon blebbistatin treatment” value in assay [1] was 2.1 fold.

Regarding `CN1CCN(CCOc2cc(OC3CCOCC3)c3c(Nc4c(Cl)ccc5c4OCO5)ncnc3c2)CC1` [Src [i], N-(5-chloro-1,3-benzodioxol-4-yl)-7-[2-(4-methylpiperazin-1-yl)ethoxy]-5-(tetrahydro-2H-pyran-4-yloxy)quinazolin-4-amine], the “inhibition of proliferation relative to DMSO” value in assay [2] was found to be 30%.

On to `CS(=O)(=O)c1cccc(CNc2nc(Nc3ccc4c(c3)CCC(=O)N4)ncc2C(F)(F)F)c1` [PF228], for which, in assay [3], the “FAK^Y397 levels by immunofluorescence” value is listed as “significantly reduced”; the “area and numbers of vinculin- or paxillin-containing IACs, and the actin cytoskeleton” value was “unaffected”. Moreover, in assay [4], the “FAK^Y397 levels by immunofluorescence” value was “reduction of FAK^Y397 levels” and the “vinculin- or paxillin-containing IACs” value is “did not affect”.
